Source: PubChem BioAssay (several laboratories)
In the library only some 6.7% were active in any assay of this set; here they are far more common.
PREPL inhibitor – inhibits the human prolyl oligopeptidase-like enzyme; Q4J6C6; recombinant PREPL, fluorescence polarization activity-based probe; inhibition, % at 5.96 µM; 320,000 tested, 0.68% active; in the data active = inhibition above about 43%;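 also: 0% = enzyme with DMSO and 100% = wells lacking enzyme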
Target sequence (Q4J6C6 whole entry, looked up): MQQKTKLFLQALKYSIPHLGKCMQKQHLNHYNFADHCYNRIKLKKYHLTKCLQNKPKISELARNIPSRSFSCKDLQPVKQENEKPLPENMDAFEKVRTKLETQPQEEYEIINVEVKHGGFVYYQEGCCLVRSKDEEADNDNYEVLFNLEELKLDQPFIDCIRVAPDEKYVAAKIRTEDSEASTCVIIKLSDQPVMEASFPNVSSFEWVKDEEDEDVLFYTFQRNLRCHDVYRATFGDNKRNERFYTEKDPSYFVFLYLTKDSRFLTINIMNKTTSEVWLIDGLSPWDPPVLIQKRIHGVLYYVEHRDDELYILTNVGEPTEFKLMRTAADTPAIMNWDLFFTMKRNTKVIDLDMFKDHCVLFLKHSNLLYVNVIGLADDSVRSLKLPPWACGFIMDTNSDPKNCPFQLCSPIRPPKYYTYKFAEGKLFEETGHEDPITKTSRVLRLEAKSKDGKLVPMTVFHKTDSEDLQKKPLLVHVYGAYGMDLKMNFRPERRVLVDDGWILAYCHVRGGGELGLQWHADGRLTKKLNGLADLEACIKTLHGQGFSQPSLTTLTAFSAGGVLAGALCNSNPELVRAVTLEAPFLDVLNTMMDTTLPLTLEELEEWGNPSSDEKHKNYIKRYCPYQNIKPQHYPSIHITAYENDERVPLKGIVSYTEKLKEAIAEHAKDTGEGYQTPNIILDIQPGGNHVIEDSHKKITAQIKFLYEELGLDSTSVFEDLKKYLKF
Beta cell apopt – blocks beta cell apoptosis; INS-1E cytokine-induced death, ATP luminescence, 48 h; percent of positive-control rescue, neutral wells zero; protection from apoptosis, % (concentration not given with the values); 300,000 tested, 0.8% active; AID 435005;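 active = Every replicate reaches about 75%, or at least half do and their mean reaches it too, limit read from the data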;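 also: 0% = cytokine-treated negative control wells and 100% = positive control rescue; higher means more ATP so stronger rescue from cytokine killing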
CHOP inh – blocks CHOP induction under ER stress | CHO-K1 CHOP-promoter luciferase, tunicamycin-induced, 15-18 h | 220,000 tested, 3.8% active | AID 2732 | inhibition, % at 10 µM;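 active = compounds that reduced the stress-induced luciferase reporter signal by more than about 70% of percent inhibition, limit read from the data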;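 also: 0% = tunicamycin plus vehicle and 100% = wells without tunicamycin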
CSC inhib – blocks cancer stem cells. cancer stem cell-like cells viability, luminescence. AID 2717. inhibition, % at 7.5 µM. 300,000 tested, 1.1% active; in the data active = inhibition above about 75%; tested in HMLE shEcad cells
T cruzi inh – blocks replication of Trypanosoma cruzi; T. cruzi beta-gal in NIH3T3, luminescence, 90 h; inhibition, % (no concentration beside the values); 300,000 tested, 1.4% active; AID 1885;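 active = mean inhibition across valid replicates above about 55%, limit read from the data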;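 also: signal also drops with host cell toxicity which is not excluded here; 0% = plate median of DMSO wells and 100% = zero luminescence signal; higher percent means less beta-gal luminescence so fewer parasites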
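System – NIH/3T3 host cells with β-galactosidase reporter T. cruzi · Doses – single 50 nL compound addition per well in DMSO · Reagent – 5000 T. cruzi trypomastigotes/well · Medium – Low-serum DMEM with 2% FBS · Timing – ≥90 h infection period, 3 h prior cell attachment · Evaluation – parasite load inhibition, % · Technique – GalScreen luminescence, 60 min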
GRIN3A LBD mod – modulators (binders) of human NR3A ligand-binding domain. 340,000 tested, 2.5% active. AID 1259313. Tm shift relative to glycine control, % at 25 µM. NR3A LBD differential scanning fluorimetry, Tm shift; 0% = protein alone, 100% = glycine-bound protein;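 active = melting temperature shift of at least 10% of the positive control shift, at one fixed dose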
CHOP confirm – confirmation of CHOP induction inhibitors | shares compounds with CHOP inh | CHO-CHOP promoter luciferase reporter, tunicamycin-induced, luminescence | inhibition, % at 10 µM | 2,100 tested, 45% active;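 active = mean of three repeat readings of reporter signal inhibition above a set limit, cut at about 70% in these data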;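 also: 0% = tunicamycin plus vehicle and 100% = wells lacking tunicamycin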
Numbers without * were called inactive; ? = inconclusive; · = no result given; + = active, no number.

SMILES	PREPL inhibitor	Beta cell apopt	CHOP inh	CSC inhib	T cruzi inh	GRIN3A LBD mod	CHOP confirm
CCc1ccc(/C=c2\s/c(=C\C(=O)C(C)(C)C)[nH]c2=O)cc1	34	20	107*	67	0	9	80*
CCNC(=O)N(C)C[C@H]1N[C@@](CC)(C(=O)OC)[C@H]2C(=O)N(C)C(=O)[C@@H]12	-1	-1	·	-4	·	0	·
C/C(=N\NC(=O)c1ccn(C)n1)c1cccc(NC(=O)c2ccc(C)s2)c1	-3	10	10	-13	2	-16	·
COc1cc(OC)cc(-c2nc3ccccc3c(=O)n2OC(=O)c2ccc(Br)cc2)c1	0	9	106*	0	2	-2	112*
O=S(=O)(/C(=C\c1ccc(C(F)(F)F)cc1)c1nc2ccccc2[nH]1)c1ccccc1	·	·	·	·	·	-1	·
Cc1ccc(OCC(O)Cn2c(=N)n(Cc3ccccc3)c3ccccc32)cc1 (centres undefined)	-21	49	105*	33	?	-1	50
COc1ccccc1CN(C)C(=O)CN1C(=O)c2ccccc2C1=O	2	-1	·	-19	-14	-1	·
CC1CCc2c(sc3ncn(CC(=O)N=Nc4c(O)[nH]c5ccccc45)c(=O)c23)C1 (centres undefined)	-7	11	105*	1	9	2	113*
CCCCCCN1C=CC(=C2C(=O)c3ccccc3C2=O)C=C1	0	18	99*	40	19	-6	102*
COc1ccc(OC)c(CCNC(=O)Cn2sc3nc(C)cc(C)c3c2=O)c1	16	·	98*	20	46	·	-2
CCN(c1ccccc1)c1cc(C)nc2nc(C)nn12	1	-1	10	-4	-4	2	·
CCc1ccccc1NC(=S)N(CCCN1CCOCC1)Cc1cccs1	7	-1	9	4	-17	1	·
Cc1cccc(-c2noc(CN(C(=O)/C=C/c3ccccc3Cl)C(C)C)n2)c1	-35	-3	45	18	4	-3	·
Cc1ccc(Nc2nc(N)c([N+](=O)[O-])c(N3CCC(C)CC3)n2)cc1C	26	3	101*	85*	20	-7	102*
CC1=NN(c2nc(-c3ccc(C)cc3)cs2)C(=O)C1N=Nc1ccccc1O (centres undefined)	22	29	107*	55	55*	11*	77*
Cn1c(=O)c([N+](=O)[O-])c(Cl)c2ccccc21	·	·	108*	·	88*	0	141*
Cc1ccc(Oc2c(C(N)=O)cc([N+](=O)[O-])cc2[N+](=O)[O-])cc1	3	5	108*	+	4	5	-16
O=[N+]([O-])c1cc(S(=O)(=O)C(F)(F)F)ccc1Sc1nc2ccccc2[nH]1	16	-10	108*	113*	-9	-3	124*
O=C(CCl)N(c1ccc(Cl)cc1)c1c[nH]c2ccccc12	3	-5	·	88*	58*	-6	119*
COc1ccc(NC(=O)c2cccc(S(=O)(=O)NCc3ccccc3)c2)cc1S(N)(=O)=O	-10	0	·	·	·	-2	·
CS(=O)(=O)Nc1ccc(C(=O)NCCSc2ccc(Cl)cc2)cc1	-13	-4	·	-2	-9	-18	·
O=C(C[n+]1cn(C(F)F)c2ccccc21)c1ccc(Br)cc1	-1	55	101*	16	-21	-1	15
O=C(CCl)N1CCN2C(=O)c3ccccc3C12c1ccc(Cl)cc1 (centres undefined)	-1	13	105*	59	19	2	113*
O=C(CSc1nnc2c(n1)[nH]c1ccc(F)cc12)N1CCOCC1	0	5	-4	-6	8	2	·
CCOC(=O)C1=C(Cc2ccc(F)cc2)C(=O)c2ccccc2C1=O	6	33	108*	-3	-29	-8	37
SMILES	PREPL inhibitor	Beta cell apopt	CHOP inh	CSC inhib	T cruzi inh	GRIN3A LBD mod	CHOP confirm
CC(=O)Nc1ccc(-c2nnc(SCC(=O)c3ccc4c(c3)Cc3ccccc3-4)n2C)cc1	-21	2	105*	-11	5	3	-86
CNC(=O)c1nnsc1S(=O)(=O)c1ccc(Cl)cc1	·	·	107*	·	60*	0	114*
CC(=O)Nc1ccc2nc(NC(=O)COc3ccccc3)sc2c1	-2	-6	7	-4	-4	1	·
C#CC(=O)N(c1cc(OC)ccc1OC)C(C(=O)NC1CCCC1)c1cccs1 (centres undefined)	22	6	108*	21	33	1	111*
COc1ccc(NC(=O)CC2C(=O)N(C)C(=S)N2Cc2cccs2)cc1 (centres undefined)	9	2	-3	-9	6	-4	·
Cc1c(Br)c([N+](=O)[O-])nn1CC(=O)Nc1ccc(C(C)C)cc1	32	9	96*	18	47	1	13
COc1ccc(C(=O)N/N=C/c2ccc3cccc(OCc4ccccc4)c3n2)cc1	-73	10	-40	41	31	-1	·
CCOC(=O)Cc1csc(NC(=O)C(NC(=O)C2CCC(C)CC2)C(C)C)n1 (centres undefined)	7	6	·	-7	6	0	·
O=C(Nc1ccccc1[N+](=O)[O-])c1cccnc1Cl	-1	-8	7	-10	-17	-2	·
CN(Cc1ccccc1)S(=O)(=O)c1ccc2c(c1)CCC(=O)N2	5	5	·	-39	-8	-2	·
COc1ccc(NC(=O)/C(Cl)=C(/Cl)S(=O)Cc2ccccc2Cl)cn1 (centres undefined)	·	·	110*	·	·	1	120*
O=C(CNC(=O)c1ccc(Cl)c([N+](=O)[O-])c1)NCC1CCCO1 (centres undefined)	10	-5	·	7	-3	4	·
Cc1ccc(NC(=O)CSC2=C(C#N)C(c3ccco3)C3=C(CC(C)(C)CC3=O)N2)cc1 (centres undefined)	40	-2	100*	·	7	-1	44
COc1ccc(C=C2C(=O)c3ccccc3C2=O)cc1O	17	·	-17	-4	-17	-2	·
COc1ccc(CNCCNC(=O)c2cccs2)c(OC)c1OC	-4	-5	-9	-17	-12	0	·
Oc1ccc(Cl)cc1-c1cc(-c2cccc(Br)c2)n[nH]1	7	18	101*	90*	-13	31*	-48
CC(=O)c1ccc(NC(=O)CSc2n[nH]c(-c3cccnc3)n2)cc1	15	-4	·	1	-3	-19	·
CSc1nnc(-c2ccccc2)o1	2	5	2	-7	1	0	·
COCCn1c(=NC(=O)c2cc3ccccc3oc2=O)sc2cc(S(N)(=O)=O)ccc21	5	10	101*	-9	4	-5	-21
CCCN(CC(=O)Nc1ccc(C(N)=O)cc1)CC(=O)Nc1ccc(F)c(F)c1F	-67	1	·	-4	-5	-1	·
